A short description of assay [1]: inhibitors of TNFa-induced NFkB p65 translocation, primary screen, imaging, HUVEC, MLSMR starter and 10KST1 sets (AID 438;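 active means inhibition above 20% together with a positive visual image hit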;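 further: compound added about 3h40 before a 20 min TNFalpha stimulation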;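 on inhibition: signal is the nuclear over cytoplasmic p65 intensity ratio per well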). The settings on record: HUVEC TNFa-induced p65 nuclear translocation; cell count: measured here: nuclei count (cytotoxicity indicator), at 2.08 µM; inhibition: at 2 µM, stronger effect = higher value, 0% TNFa-plus-vehicle, 100% no-TNFa wells.
A short description of assay [2]: inhibitors of mutant huntingtin aggregation, primary screen, imaging, exon1htt(103Q)mCFP cells, high-content imaging (AID 483;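 active means visual image review flags a hit and inhibition of aggregation exceeds 20%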;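 further: compound exposure lasted 3 days before fixation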;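 on nuclei count: percent of the per-plate median nuclei count of sample wells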). The following applies: exon1htt(103Q)mCFP cell line, aggregate imaging, at 2 µM; inhibition of aggregation: stronger effect = higher value; nuclei count: measured here: cell count, toxicity.
Assay [3] is described as follows: inhibitors of E-selectin induction by TNFa, primary screen, imaging, HUVEC, immunofluorescence, MLSMR starter and 10KST1 sets (AID 487;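 active means visually confirmed hit in the image check and inhibition above 20%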;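 on inhibition: signal is fraction of cell area covered by stained E-selectin grains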;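 on nuclei count: 100% = median nuclei count of all wells on the same plate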). The following applies: HUVEC TNFalpha-induced E-selectin immunofluorescence imaging, at 2 µM; inhibition: stronger effect = higher value; nuclei count: measured here: cell number, toxicity.
Assay [4] addresses Voltage-gated potassium channel subunit beta-2 (Rattus norvegicus) (UniProt P62483). In words: KvBeta enzyme negative modulators, primary screen, biochemical, NADPH fluorescence (AID 622).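 Further: slope of raw intensity against log time taken from 70 to 1610 s.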 The settings on record: recombinant KvBeta, 4-cyanobenzaldehyde reduction, at 10 µM, stronger effect = higher value.
Assay [5] has the same target. Kind of assay: KvBeta positive modulators, primary screen, biochemical, NADPH fluorescence (AID 623;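 active means NADPH fluorescence slope more negative than the mean of all samples by about 3 SD, 99.7% confidence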;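 further: fluorescence intensity change per second fitted from 20 to 320 s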). The following applies: Recombinant KvBeta, NADPH fluorescence decrease slope, 10 min; at 10 µM; stronger effect = lower value.
For assay [6], the target named is Muscarinic acetylcholine receptor M4 (Homo sapiens) (UniProt P08173). Kind of assay: compounds altering M4/GIRK thallium flux, either direction, primary screen, M4 allosteric agonist project, cell-based, HEK293 M4/GIRK, BTC-AM (AID 625;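 active means fluorescence slope after compound addition differing from the mean of all tested samples at 99.7% confidence, mostly higher but some lower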;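 further: thallium influx through GIRK channels coupled to M4 in HEK293 cells with BTC-AM dye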). The settings on record: at 10 µM, actives lie on both sides. The essentials: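 Assay system: HEK293 cells with M4 receptor and GIRK channels / Controls: carbachol and DMSO controls / Schedule: 1 h dye loading, 2 min kinetic read / Technique: kinetic fluorescence with BTC-AM dye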
Muscarinic acetylcholine receptor M4 (Homo sapiens), sequence (P08173 whole entry, looked up): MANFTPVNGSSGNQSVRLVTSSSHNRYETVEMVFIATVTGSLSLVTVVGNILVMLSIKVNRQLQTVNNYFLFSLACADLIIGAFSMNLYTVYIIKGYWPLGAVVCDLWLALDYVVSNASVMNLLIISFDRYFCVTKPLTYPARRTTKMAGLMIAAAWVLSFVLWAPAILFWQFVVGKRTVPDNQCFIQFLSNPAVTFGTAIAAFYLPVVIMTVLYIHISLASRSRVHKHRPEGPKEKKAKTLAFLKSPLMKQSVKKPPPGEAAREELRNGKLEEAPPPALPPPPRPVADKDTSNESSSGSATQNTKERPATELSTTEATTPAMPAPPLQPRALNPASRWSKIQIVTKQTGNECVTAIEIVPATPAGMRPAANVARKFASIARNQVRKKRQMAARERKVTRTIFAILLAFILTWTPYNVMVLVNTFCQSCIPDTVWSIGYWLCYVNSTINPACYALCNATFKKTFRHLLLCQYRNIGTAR

A short description of assay [7]: inhibitors of Sendai virus-induced IRF3 signaling, primary screen, TLR/RLR signaling modifier project, cell-based, Sendai virus stimulus, luciferase, 10K MLSCN set (AID 602276;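 active means inhibition at or above 50% at 10 µM; inactive means inhibition below 50%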;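 further: firefly luciferase from ISG56 promoter only with Renilla not read in this screen; 0% = Sendai virus plus DMSO and 100% = medium plus DMSO without virus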). The settings on record: HEK293 RL24 IRF3 luciferase reporter, at 10 µM, stronger effect = higher value.
Assay [8] can be described thus: inhibitors of poly I:C-induced TLR3 signaling, primary screen, cell-based, poly I:C stimulus, luciferase, 10K MLSCN set (AID 602277;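 active means inhibition of the reporter signal at or above 50%; inactive means inhibition below 50%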). The following applies: HEK293-TLR3 RL24 IRF3 luciferase reporter, at 10 µM, stronger effect = higher value.

Results on 14 molecules are retold here after PubChem BioAssay.

Activity calls are given as the source filed them.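 How the source made its calls, unless noted: active means fluorescence slope higher than the sample average by over 3 SD (cut at about -0.22 in these data, passing the limit was not always enough); inactive means the rest.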

Voltage-gated potassium channel subunit beta-2 (Rattus norvegicus), sequence (P62483 whole entry, looked up): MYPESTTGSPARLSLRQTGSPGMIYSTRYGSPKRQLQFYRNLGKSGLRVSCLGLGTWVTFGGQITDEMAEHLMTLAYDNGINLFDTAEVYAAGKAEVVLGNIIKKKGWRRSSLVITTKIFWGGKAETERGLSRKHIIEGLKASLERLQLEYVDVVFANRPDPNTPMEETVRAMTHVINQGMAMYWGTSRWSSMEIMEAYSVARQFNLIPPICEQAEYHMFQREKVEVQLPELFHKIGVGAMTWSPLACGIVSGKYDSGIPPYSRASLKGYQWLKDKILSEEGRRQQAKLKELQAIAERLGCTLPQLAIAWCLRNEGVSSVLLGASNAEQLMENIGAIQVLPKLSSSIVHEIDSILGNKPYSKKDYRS

As to `O=C(Nc1cccc2c1CCCC2)C1CCN(c2nnnn2-c2ccccc2)CC1`, the cell count in assay [1] amounted to 653. Moreover, the inhibition in assay [1] is 1.7% (inactive); in assay [3], -20.6% (inactive); in assay [7], 10.2% (inactive); in assay [8] it was 10.8% (inactive). The inhibition of aggregation in assay [2] was 0.3% (inactive). Further, the nuclei count in assay [2] and in assay [3] was 109% each time. Further, the fluorescence slope in assay [4] was -0.566 (inactive); in assay [6], 0.00472 (inactive). Moreover, the NADPH fluorescence slope in assay [5] is 2.3e-05 (inactive).

Take `CCCC(=O)N=C1SC2CS(=O)(=O)CC2N1c1ccc(CC)cc1` (centres undefined): in assay [1], the cell count was determined as 286. In addition, the inhibition in assay [1] is 20.4% (inactive); in assay [3], 26.4% (inactive); in assay [7], 15.3% (inactive); in assay [8] it was 24.6% (inactive). For the same molecule, the inhibition of aggregation in assay [2] was 23.4% (inactive). Further, the nuclei count in assay [2] came to 87%; in assay [3], 98.5%. Also, the results for the fluorescence slope in assay [4] and in assay [6] were -0.402 (inactive) and 0.0062 (inactive), respectively. Besides, in assay [5], the NADPH fluorescence slope was -3.7e-05 (inactive).

Consider `CN1C(=O)NC(NC(=O)C2CCCCC2)(C(F)(F)F)C1=O` (centres undefined), for which the cell count in assay [1] came to 650. Besides, the inhibition in assay [1] is 1.4% (inactive); in assay [3] it was 3.3% (inactive); in assay [7], 17% (inactive); in assay [8], 17.5% (inactive). The inhibition of aggregation in assay [2] was 0.6% (inactive). Further, the nuclei count in assay [2] was determined as 97.1%; in assay [3], 99.5%. For the same molecule, the results for the fluorescence slope in assay [4] and in assay [6] were -0.579 (inactive) and 0.0049 (inactive), respectively. The NADPH fluorescence slope in assay [5] is -2.4e-05 (inactive).

Turning to `CCOc1cc2[nH]c(=O)n(CCCCC(=O)N3CCCCCC3)c(=O)c2cc1OCC`, the cell count in assay [1] came out at 218. The inhibition in assay [1] was 2.2% (inactive); in assay [3] it was 14.4% (inactive); in assay [7] it was 14.3% (inactive); in assay [8], 18.4% (inactive). The inhibition of aggregation in assay [2] was 4.8% (inactive). Further, the nuclei count in assay [2] was determined as 86.8%; in assay [3], 89.8%. Moreover, the fluorescence slope in assay [4] is -0.437 (inactive); in assay [6], 0.00663 (inactive). Moreover, the NADPH fluorescence slope in assay [5] was -0.00041 (inactive).

With `CCCC(C(=O)NCc1ccco1)N(C(=O)CNS(=O)(=O)c1ccc(Cl)cc1)C1CCCC1` (centres undefined), the cell count in assay [1] is 387. Besides, the inhibition was -0.7% (inactive) in assay [1], -210% (inactive) in assay [3], 24.7% (inactive) in assay [7] and 25.7% (inactive) in assay [8]. Also, the inhibition of aggregation in assay [2] is -2.5% (inactive). The results for the nuclei count in assay [2] and in assay [3] were 110% and 111%, respectively. The fluorescence slope was -0.522 (inactive) in assay [4] and 0.00544 (inactive) in assay [6]. Further, the NADPH fluorescence slope in assay [5] was -1.1e-05 (inactive).

Take `COc1ccc(-c2[nH]nc3c2C(c2ccccc2OC(=O)N2CCOCC2)C(C#N)=C(N)O3)cc1` (centres undefined): in assay [1], the cell count was 663. Moreover, the inhibition was -15.1% (inactive) in assay [1], -15.6% (inactive) in assay [3], 25.8% (inactive) in assay [7] and 19% (inactive) in assay [8]. In assay [2], the inhibition of aggregation is -9.9% (inactive). Further, the nuclei count in assay [2] and in assay [3] was 104% each time. Further, the fluorescence slope was -0.574 (inactive) in assay [4] and 0.00609 (inactive) in assay [6]. In addition, the NADPH fluorescence slope in assay [5] is -3.5e-05 (inactive).

On to `O=C(CSc1nnnn1Cc1ccccc1)Nc1ccc2c(c1)OCO2`, for which, in assay [1], the cell count was determined as 551. In addition, the inhibition in assay [1] was -10.7% (inactive); in assay [3], -1% (inactive); in assay [7] it was 1.63% (inactive); in assay [8] it was 2.13% (inactive). For the same molecule, the inhibition of aggregation in assay [2] is 10% (inactive). In addition, the nuclei count in assay [2] is 92.1%; in assay [3], 93.6%. For the same molecule, the fluorescence slope is -0.257 (inactive) in assay [4] and 0.00493 (inactive) in assay [6]. Further, the NADPH fluorescence slope in assay [5] is -9.5e-06 (inactive).

On to `Cn1c(C(=O)NCC2CCCO2)cc2c(=O)[nH]c3ccccc3c21` (centres undefined), for which, in assay [1], the cell count stood at 334. Moreover, the inhibition was 11.8% (inactive) in assay [1], 47.5% (inactive) in assay [3], -11.9% (inactive) in assay [7] and -5.12% (inactive) in assay [8]. For the same molecule, in assay [2], the inhibition of aggregation is -27.1% (inactive). In addition, the nuclei count in assay [2] stood at 114%; in assay [3], 76.8%. For the same molecule, the fluorescence slope in assay [4] is -0.355 (inactive); in assay [6] it was 0.00794 (inactive). Further, the NADPH fluorescence slope in assay [5] was -5.9e-05 (inactive).

Take `COc1ccccc1NC1=NC2(CCCC2)N=C(N)N1`: the cell count in assay [1] was found to be 313. The inhibition in assay [1] is -9.5% (inactive); in assay [3] it was 18% (inactive); in assay [7], 7.65% (inactive); in assay [8], 19.3% (inactive). Further, the inhibition of aggregation in assay [2] was -26.7% (inactive). Moreover, the nuclei count in assay [2] is 115%; in assay [3], 124%. The values for the fluorescence slope in assay [4] and in assay [6] were -0.569 (inactive) and 0.00551 (inactive), respectively. For the same molecule, the NADPH fluorescence slope in assay [5] was -6.5e-06 (inactive).

For the molecule `CC1CN(S(=O)(=O)c2cccc(C(=O)OCc3cc(=O)oc4cc(O)ccc34)c2)CC(C)O1` (centres undefined), in assay [1], the cell count stood at 380. Moreover, the inhibition in assay [1] is -2.9% (inactive); in assay [3], -28.2% (inactive); in assay [7], 23.9% (inactive); in assay [8], 23.3% (inactive). Besides, the inhibition of aggregation in assay [2] is 3% (inactive). Further, the nuclei count in assay [2] was 100%; in assay [3], 83%. The fluorescence slope in assay [4] was -0.288 (inactive); in assay [6] it was 0.00505 (inactive). The NADPH fluorescence slope in assay [5] is -7.6e-05 (inactive).

For `CC(C(=O)N1CCOCC1)N1c2cccc3cccc(c23)S1(=O)=O` (centres undefined), the cell count in assay [1] was 341. Also, the inhibition in assay [1] was -13.3% (inactive); in assay [3], -31.4% (inactive); in assay [7], 17.3% (inactive); in assay [8], 20.6% (inactive). Further, the inhibition of aggregation in assay [2] is 8.6% (inactive). In addition, the figures for the nuclei count in assay [2] and in assay [3] were 109% and 102%, respectively. Besides, the fluorescence slope in assay [4] was -0.548 (inactive); in assay [6] it was 0.00313 (inactive). Further, the NADPH fluorescence slope in assay [5] is -2.9e-05 (inactive).

Turning to `O=C(COC(=O)c1ccco1)NCc1cccs1`, the cell count in assay [1] stood at 516. Further, the inhibition in assay [1] was -13% (inactive); in assay [3], 7.8% (inactive); in assay [7], 5.62% (inactive); in assay [8], 5.96% (inactive). In addition, the inhibition of aggregation in assay [2] was -4.6% (inactive). Further, the values for the nuclei count in assay [2] and in assay [3] were 93.5% and 88.2%, respectively. In addition, the values for the fluorescence slope in assay [4] and in assay [6] were -0.534 (inactive) and 0.0055 (inactive), respectively. The NADPH fluorescence slope in assay [5] is -5.7e-05 (inactive).

Regarding `COc1ccccc1-n1c(C)nnc1SCC(N)=O`, the cell count in assay [1] came out at 382. Also, the inhibition in assay [1] is 6.2% (inactive); in assay [3], -49.7% (inactive); in assay [7], 17.4% (inactive); in assay [8], 22.3% (inactive). For the same molecule, the inhibition of aggregation in assay [2] was 7.3% (inactive). In addition, the nuclei count in assay [2] amounted to 100%; in assay [3] it was 103%. The fluorescence slope in assay [4] is -0.521 (inactive); in assay [6], 0.00439 (inactive). Also, the NADPH fluorescence slope in assay [5] was -1.4e-05 (inactive).

Consider `CCOC(=O)c1cccc(NC(=O)Cn2cnc3c2c(=O)n(C)c(=O)n3C)c1`, for which the cell count in assay [1] is 467. Also, the inhibition in assay [1] is 10.1% (inactive); in assay [3], 2.2% (inactive); in assay [7] it was -6.03% (inactive); in assay [8], -6.74% (inactive). Also, the inhibition of aggregation in assay [2] is 2.8% (inactive). The nuclei count in assay [2] was determined as 123%; in assay [3] it was 114%. Moreover, the values for the fluorescence slope in assay [4] and in assay [6] were -0.261 (inactive) and 0.00582 (inactive), respectively. Also, the NADPH fluorescence slope in assay [5] was -7e-06 (inactive).
